PMI act – increases human mannose-6-phosphate isomerase activity | purified human PMI, coupled resazurin fluorescence, 20 min; active compounds read high; 1 = vehicle control, 0 substrate-free wells | activation factor at 20 µM | 0.005% of 190,000 active;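 active = activation factor of 2 or more at 20 µM, relative to plate controls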
p97 inhibitor – inhibitors of human p97 ATPase; P55072; recombinant p97 ATPase, Kinase-Glo ATP luminescence, 3 h; inhibition, % at 8 µM; 0.42% of 220,000 active; AID 1481; in the data active = inhibition above about 15%;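 also: 0% = DMSO vehicle and 100% = wells lacking enzyme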
Target sequence (P55072 whole entry, looked up): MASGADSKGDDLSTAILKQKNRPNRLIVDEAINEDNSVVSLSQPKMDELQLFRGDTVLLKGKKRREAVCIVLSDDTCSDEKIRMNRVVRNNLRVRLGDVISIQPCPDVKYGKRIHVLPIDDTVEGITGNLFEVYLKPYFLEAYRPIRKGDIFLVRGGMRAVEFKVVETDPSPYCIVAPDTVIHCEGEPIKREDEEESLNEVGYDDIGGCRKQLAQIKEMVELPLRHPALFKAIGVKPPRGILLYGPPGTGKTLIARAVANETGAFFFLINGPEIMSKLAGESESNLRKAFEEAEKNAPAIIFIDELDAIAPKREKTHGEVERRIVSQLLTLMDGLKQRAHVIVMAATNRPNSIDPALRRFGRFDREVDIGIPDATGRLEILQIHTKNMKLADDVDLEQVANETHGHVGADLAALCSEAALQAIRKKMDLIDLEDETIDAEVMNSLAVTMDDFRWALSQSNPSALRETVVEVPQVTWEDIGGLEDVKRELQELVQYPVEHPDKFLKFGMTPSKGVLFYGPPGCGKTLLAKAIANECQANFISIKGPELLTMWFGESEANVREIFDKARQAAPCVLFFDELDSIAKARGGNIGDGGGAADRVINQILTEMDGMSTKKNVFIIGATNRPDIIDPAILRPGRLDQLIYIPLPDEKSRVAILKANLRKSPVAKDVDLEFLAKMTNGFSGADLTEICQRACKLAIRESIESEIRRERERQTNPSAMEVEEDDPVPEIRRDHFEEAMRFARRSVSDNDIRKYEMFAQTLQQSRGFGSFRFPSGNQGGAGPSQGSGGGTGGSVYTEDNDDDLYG
Tb hexokinase – T. brucei hexokinase 1 inhibition | inhibition, % at 10 µM | 0.11% of 220,000 active | recombinant TbHK1, G6PDH-coupled NADH A340;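 active = inhibition of 50% or more in the single-dose primary screen; inactive = inhibition below 50%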
PMI act satM6P – activators of human phosphomannose isomerase at near-saturating mannose 6-phosphate | P34949 | 0.34% of 190,000 active | AID 1216 | activation factor at 20 µM | coupled PMI enzyme assay, resazurin fluorescence, 20 min; active compounds read high; 1 = untreated enzyme, 0 = substrate-free blank;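 active = activation factor of 2 or more at 20 µM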
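Technique: Diaphorase-driven resazurin-to-resorufin fluorescence, excitation 544, emission 590 nm | Assay system: Human PMI in coupled enzyme assay | Times: Enzyme reaction with compound 20 min at room temperature | Medium: HEPES-buffered pH 7.4 with magnesium and detergent | Reagent: Mannose-6-phosphate 1.0 mM (near-saturating) plus 0.22 mM NADP+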
Redox H2O2 prof – compounds producing H2O2 with reducing agent – biochemical, NIH compound library profiling, artefact control for MLSCN library redox annotation, primary screen | DTT-dependent redox cycling H2O2, phenol red/HRP absorbance; 100% = 100 µM peroxide control, 0% = buffer | 0.03% of 200,000 active | activation, % at 10 µM;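 active = activation of at least 50% relative to the plate's high and low controls in the primary single-dose screen; inactive = activation below 50%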;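 also: compound incubated with DTT at 0.8 mM final as the reducing agent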
G6PDH CS – L. mesenteroides G6PDH inhibition counter-screen; 0.12% of 200,000 active; Purified L. mesenteroides G6PDH, diaphorase/resazurin coupled fluorescence, 45 min; inhibition, % at 5 µM; AID 1020; in the data active = inhibition above about 50%
Starred values were filed as active, the others as inactive. Compounds with a hit are over-represented: about 0.91% of the library has one in this group of screens.

`Cn1c(CN2CCN(C(=O)c3ccc(F)cc3)CC2)nc2cc([N+](=O)[O-])ccc21` gave PMI act 0.9, p97 inhibitor 0.1, Tb hexokinase -14.2, PMI act satM6P 1, Redox H2O2 prof 0.2 and G6PDH CS -4.2.
Screening COc1ccc(-n2nc3c(N)n[nH]c3cc2=O)cc1 returned PMI act 1.6, p97 inhibitor -0.8, Tb hexokinase -13.7, PMI act satM6P 2*, Redox H2O2 prof -0.4 and G6PDH CS 7.0.
For CCN(CC)c1ccc(/C=N/NC(=O)c2ccc([N+](=O)[O-])cc2)cc1 the results were PMI act 1, p97 inhibitor 4.4, Tb hexokinase -8.1, PMI act satM6P 1.1, Redox H2O2 prof 0.0 and G6PDH CS 8.8.
For COc1cccc(NC(=O)C(=O)N2CCOCC2)c1 the results were PMI act 1.1, p97 inhibitor 3.6, Tb hexokinase 1.0, PMI act satM6P 1.1, Redox H2O2 prof 0.2 and G6PDH CS -0.9.
Cc1ccc(N/N=C2\CCS(=O)(=O)c3sccc32)cc1 was read as PMI act 1.8, p97 inhibitor 2.7, Tb hexokinase -9.1, PMI act satM6P 2.8*, Redox H2O2 prof -1.0 and G6PDH CS -3.7.
Screening O=C(O)c1ccccc1SCC(=O)N1CCCCC1 returned PMI act 1, p97 inhibitor 3.8, Tb hexokinase 1.0, PMI act satM6P 1, Redox H2O2 prof 1.7 and G6PDH CS -7.0.
For N#Cc1cc2cc3c(cc2nc1N1CCOCC1)OCO3 the results were PMI act 1.7, p97 inhibitor 3.8, Tb hexokinase -6.8, PMI act satM6P 2.1*, Redox H2O2 prof 0.1 and G6PDH CS 14.8.
Screening CSc1ccccc1NC(=O)c1cc2ncc(Br)cn2n1 returned PMI act 1, p97 inhibitor -4.9, Tb hexokinase 15.1, PMI act satM6P 1, Redox H2O2 prof -0.3 and G6PDH CS -0.1.
Nc1c(N)c2ccccc2oc1=O was read as PMI act 0.9, p97 inhibitor -0.7, Tb hexokinase -14.6, PMI act satM6P 0.9, Redox H2O2 prof -0.1 and G6PDH CS -0.4.
Screening Oc1oc(C=Nc2ccc(F)cc2F)c2ccccc12 returned PMI act 1.8, p97 inhibitor -1.8, Tb hexokinase 8.4, PMI act satM6P 2.3*, Redox H2O2 prof -0.6 and G6PDH CS 11.5.
`Cc1cc(C)nc(S/C=C/C(=O)c2ccc(F)cc2)n1` gave p97 inhibitor -7.3 and Tb hexokinase -6.8.
`Nc1c([N+](=O)[O-])c(=O)oc2ccccc12` gave PMI act 1.1, p97 inhibitor 4.2, Tb hexokinase -31.1, PMI act satM6P 1, Redox H2O2 prof -0.1 and G6PDH CS 5.0.
Screening Cc1ccc(NC2Sc3ccccc3NC2=O)cc1 (stereo not given) returned PMI act 1.6, p97 inhibitor 4.4, Tb hexokinase 4.1, PMI act satM6P 2.1*, Redox H2O2 prof 0.0 and G6PDH CS 2.1.
C#CCOCCOCCOCCNc1nc(N2CCN(C(=O)C(Cc3ccc(O)cc3)n3cc(C(N)CC(C)C)nn3)CC2)nc(N2CCN(C(=O)C(Cc3cc4ccccc4[nH]3)n3cc(C(N)C(C)CC)nn3)CC2)n1 (stereo not given) was read as PMI act 1.3, p97 inhibitor 14.2, Tb hexokinase -3.1, PMI act satM6P 1.2, Redox H2O2 prof -0.9 and G6PDH CS -1.5.
`Cc1ccccc1-c1cc(=O)c2c(O)cccc2o1` gave Tb hexokinase -1.7.
For Cc1cc(C)c2c(N)c(C(=O)N3CCN(c4ncccn4)CC3)sc2n1 the results were PMI act 1.5, p97 inhibitor -4.1, Tb hexokinase -5.7, PMI act satM6P 2*, Redox H2O2 prof 3.2 and G6PDH CS -27.1.
Screening Oc1ccccc1/C=N/Nc1ccccc1 returned PMI act 1.6, p97 inhibitor 3.5, Tb hexokinase -19.5, PMI act satM6P 2.3*, Redox H2O2 prof -0.4 and G6PDH CS 2.7.
`CC(C)CN1CCN(C2CCN(C(C)C)CC2)C(CCO)C1` (stereo not given) gave PMI act 1, p97 inhibitor -0.2, Tb hexokinase 4.8, PMI act satM6P 1, Redox H2O2 prof -1.4 and G6PDH CS 7.6.
Screening COc1cc(CN2CCN(Cc3ccc(C)cc3)C(CCO)C2)cc(OC)c1O (stereo not given) returned PMI act 0.7, p97 inhibitor 4.2, Tb hexokinase -6.2, PMI act satM6P 0.4, Redox H2O2 prof 2.5 and G6PDH CS 58.4*.
`COc1cc(/C(C)=N/Nc2ccc(C(=O)O)cc2)cc(OC)c1OC` gave PMI act 1.6, p97 inhibitor 2.5, Tb hexokinase -14.8, PMI act satM6P 2.1*, Redox H2O2 prof 0.2 and G6PDH CS 3.4.
`O=C(Nc1cccc(C(F)(F)F)c1)C1CCCO1` (stereo not given) gave PMI act 0.7, p97 inhibitor 5.7, Tb hexokinase -4.0, PMI act satM6P 1, Redox H2O2 prof 0.1 and G6PDH CS 10.8.
`CC(=O)N1CCC(=NNc2ccnc3cc(Cl)ccc23)CC1` gave PMI act 1.7, p97 inhibitor 12.6, Tb hexokinase -15.6, PMI act satM6P 2.3*, Redox H2O2 prof -10.1 and G6PDH CS -0.7.
Screening O=C1CCN(S(=O)(=O)c2ccc(Br)cc2)CCN1 returned PMI act 0.9, p97 inhibitor 5.3, Tb hexokinase -1.3, PMI act satM6P 0.8, Redox H2O2 prof 0.6 and G6PDH CS 8.1.
`ClCC1=Nc2cccc3cccc(c23)N1` gave p97 inhibitor 14.8* and Tb hexokinase -40.5.
`COC(=O)C1=NN(N=O)C2(CC(=O)N(c3cc(C)cc(C)c3)C2=O)C1` (stereo not given) gave PMI act 1.5, p97 inhibitor 5.7, Tb hexokinase -3.5, PMI act satM6P 2*, Redox H2O2 prof 0.1 and G6PDH CS 16.1.
For Cc1nn(-c2cccc(Cl)c2)c2c1C(c1ccncc1)C(C#N)=C(N)O2 (stereo not given) the results were PMI act 1.3, p97 inhibitor 7.2, Tb hexokinase -3.3, PMI act satM6P 1.6, Redox H2O2 prof 3.8 and G6PDH CS -14.0.
O=C(CCNS(=O)(=O)c1cccc2nsnc12)NCc1ccccc1Cl was read as PMI act 1, p97 inhibitor 1.8, Tb hexokinase -3.2, PMI act satM6P 1, Redox H2O2 prof -0.6 and G6PDH CS 3.9.
Screening C/C(=N\Nc1ccc(F)cc1)c1ccncc1 returned PMI act 1.6, p97 inhibitor 2.3, Tb hexokinase -5.2, PMI act satM6P 2.5*, Redox H2O2 prof 0.2 and G6PDH CS 7.7.
`CC(CN1CCOCC1)OC(=O)c1ccc(Br)cc1` (stereo not given) gave PMI act 0.7, p97 inhibitor 2.9, Tb hexokinase -2.7, PMI act satM6P 0.5, Redox H2O2 prof -1.4 and G6PDH CS 57.0*.

High-throughput results from PubChem BioAssay.
